Published values of several laboratories.
Protocols differ between the studies behind these lines.
Target: Protein kinase C epsilon type (PRKCE, Homo sapiens, UniProt Q02156)
Residues used in one study (Q02156 1-737): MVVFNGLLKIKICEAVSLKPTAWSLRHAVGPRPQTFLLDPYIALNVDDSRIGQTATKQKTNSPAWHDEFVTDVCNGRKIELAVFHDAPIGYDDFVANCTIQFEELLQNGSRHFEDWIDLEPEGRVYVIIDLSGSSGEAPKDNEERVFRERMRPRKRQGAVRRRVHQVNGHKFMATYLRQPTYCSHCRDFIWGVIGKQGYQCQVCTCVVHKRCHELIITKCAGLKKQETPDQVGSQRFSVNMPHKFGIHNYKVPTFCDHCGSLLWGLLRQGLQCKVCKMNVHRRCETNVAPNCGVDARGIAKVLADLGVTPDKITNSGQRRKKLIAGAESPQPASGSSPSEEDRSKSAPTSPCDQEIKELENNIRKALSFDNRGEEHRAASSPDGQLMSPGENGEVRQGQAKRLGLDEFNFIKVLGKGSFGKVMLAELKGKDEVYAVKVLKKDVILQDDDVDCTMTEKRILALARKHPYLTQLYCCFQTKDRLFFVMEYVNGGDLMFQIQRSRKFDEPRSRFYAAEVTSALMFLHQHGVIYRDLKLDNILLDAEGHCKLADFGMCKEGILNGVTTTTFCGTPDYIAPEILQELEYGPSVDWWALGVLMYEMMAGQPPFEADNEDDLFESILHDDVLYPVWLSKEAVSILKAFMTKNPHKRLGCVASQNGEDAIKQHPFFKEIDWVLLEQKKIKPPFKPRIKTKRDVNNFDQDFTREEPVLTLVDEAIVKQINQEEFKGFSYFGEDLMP

C[C@@H]1CN(c2ccc3ncc(-c4ccc5[nH]nc(C6CC6)c5c4)n3n2)C[C@H](C)O1 — remaining binding (binding; competition with immobilised ligand; 0.5 µM): 64%
CC(C)(C)c1ccc(-c2nc(CBr)nn2-c2cccc(O)c2)cc1 — remaining binding (cell-free assay; competition with immobilised ligand; 10 µM): 73%
C[C@@H](c1ccc(-n2cnc3c(N)ncnc32)cc1)N1CCc2nn(C)c(Cc3ccccc3)c2C1=O — remaining binding (binding; competition with immobilised ligand; 0.1 µM): 74%
CCC(=N\O)/C(C)=C/c1ccc(F)cc1 — remaining binding (cell-free assay; competition with immobilised ligand; 1 µM): 76%
O=C(NCCCN1CCOCC1)c1ccc(Nc2ncc(Cl)c(-c3ccc(Cl)s3)n2)cc1 — remaining binding (binding; competition with immobilised ligand; 1 µM): 67%
COc1ccc2c(O[C@@H]3C[C@H]4C(=O)N[C@]5(C(=O)O)CC5/C=C\CCCCC[C@H](NC(=O)OC5CCCC5)C(=O)N4C3)cc(-c3csc(NC(=O)C(C)C)n3)nc2c1C (some centres unmarked) — remaining binding (cell-free assay; competition with immobilised ligand; 1 µM): 58%
CN(CCCC(F)(F)F)c1nccc(-c2cnn3ncccc23)n1 — remaining binding (binding; 1 µM): 82%
O=C(c1ccc(Nc2ncc(Cl)c(-c3cc4ccccc4s3)n2)cc1)N1CCC(N2CCCC2)CC1 — remaining binding (binding; competition with immobilised ligand; 1 µM): 50%
CN(c1nccc(-c2cnn3ncccc23)n1)C1CC1 — remaining binding (binding; 1 µM): 83%
COCCOc1nc(-c2ccc(Cl)nc2)nc2c1CN(C(=O)c1ncn3ccccc13)CC2 — remaining binding (cell-free assay; competition with immobilised ligand; 0.1 µM): 89%
F[C@@H]1CCN(c2nccc(-c3cnn4ncccc34)n2)C1 — remaining binding (binding; 1 µM): 88%
Nc1ncc2c(n1)-c1c([nH]c3ccc(C#CC4CC4)cc13)CCCC2 — remaining binding (binding; competition with immobilised ligand; 1 µM): 98%
O=C(Nc1ccc(Oc2ccc(F)cc2)cc1)N1CCc2ncccc2[C@H]1c1ccc(F)cc1 — remaining binding (cell-free assay; competition with immobilised ligand; 1 µM): 100%
FC(F)(F)Oc1cccc(-c2cnc3ccc(-c4ccncc4)nn23)c1 — remaining binding (cell-free assay; competition with immobilised ligand; 5 µM): 62%
CNC(=O)[C@@H]1CC[C@@H](n2c(-c3ccc4cnccc4c3)nc3ccc(C(=O)NCc4cccc(C(N)=O)c4)cc32)C1 — remaining binding (binding; competition with immobilised ligand; 1 µM): 85%
COc1cc(-c2cn(C3CCc4ccccc4N(CC(F)(F)F)C3=O)nn2)ccc1-n1ccc(C)n1 (centres unmarked) — remaining binding (cell-free assay; competition with immobilised ligand; 1 µM): 100%
Cc1cnn2ncc(-c3ccnc(N(C)C)n3)c2c1 — remaining binding (binding; 1 µM): 100%
